Assay [1] deals with FaDu. Kind of assay: Antiproliferative activity against human FADU cells assessed as fractional inhibition at 0.5 uM after 6 days in absence of irradiation by MTT assay. In kind it is functional. The procedure, abridged:
(§1)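 FaDu or SCC-25 cells were grown in DMEM with 10% FBS at 37 °C and 5% CO2. They were seeded at 1000 cells/well in 96-well plates for 24 h, then dosed with compound (fresh DMSO stock diluted in medium) or vehicle. After 1 h, X-rays were given with a sliding 5 mm lead shield, so one plate held 0, 2.5, 5 and 10 Gy columns. After 6 days, MTT (0.5 mg/mL, 45 min) was added, then DMSO, and A570 was read. Values were normalised to the unirradiated vehicle control. Fractional inhibition = 1 − surviving fraction.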
In general terms: Tetrazolium assays rely on reduction of a dye to a coloured formazan, in cell work by metabolically active cells.

Assay [2] relates to SCC-25. Kind of assay: Synergistic antiproliferative activity against human SCC25 cells assessed as reduction in cell viability at 1 uM preincubated for 1 hr followed by irradiation with 5 Gy IR and measured after 6 days by MTT assay relative to control. Particulars: SCC-25, light or radiation study.
Assay [3] concerns FaDu. The assay can be described thus: Induction of cell cycle arrest in human FADU cells assessed as decrease in cyclin B1 at 0.5 uM incubated for 48 hrs by immunoblot analysis. The class given is functional, cell-based. The procedure, abridged: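 FaDu cells received compound at 0.5 μM, 5 Gy IR, or both. After 48 h, lysates were immunoblotted for NRF2, cyclin B1, CDK1, Bax and Bcl-2. Membranes were then stripped and reprobed for β-actin as the loading control.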
A general note: In western blotting, separated proteins are transferred to a membrane and probed.

The test system of assay [4] is SCC-25. The assay can be described thus: Synergistic antiproliferative activity against human SCC25 cells assessed as combination index at 0.5 uM preincubated for 1 hr followed by irradiation with 5 Gy IR and measured after 6 days by MTT assay. In kind it is functional. The procedure, abridged: (§2)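 SCC-25 cells grown in DMEM with 10% FBS at 37 °C, 5% CO2, seeded 1000 cells/well in 96-well plates and left 24 h. Drug in DMSO, diluted in complete medium, added 1 h before X-irradiation. A movable 5 mm lead shield gave 0, 2.5, 5 or 10 Gy on one plate. After 6 days, MTT readout at 570 nm. Combination index by Chou–Talalay from viability data.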

The subject of assay [5] is FaDu. The assay can be described thus: Synergistic induction of cell cycle arrest in human FADU cells assessed as decrease in accumulation at S phase at 0.5 uM followed irradiation with 5Gy IR incubated for 24 hrs by propidium iodide staining based flow cytometry. In kind it is functional. Summed up: (§3)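 FaDu or SCC-25 cells, untreated, given 5 Gy IR, drug, or drug plus 5 Gy. Cell-cycle distribution by propidium iodide staining and flow cytometry at 6 h and 24 h after treatment. G0/G1, S and G2/M fractions compared with control by t test.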

The subject of assay [6] is FaDu. Kind of assay: Synergistic antiproliferative activity against human FADU cells assessed as combination index at 0.5 uM preincubated for 1 hr followed by irradiation with 2.5 Gy IR and measured after 6 days by MTT assay. In kind it is functional. Summed up:
(§4)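 Combination index was calculated by the Chou–Talalay median-effect method from the 6-day MTT viability data of the single-plate compound/X-ray (2.5, 5, 10 Gy) design. CI < 1 denotes synergy, CI = 1 additivity and CI > 1 antagonism.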

Assay [7] concerns FaDu. Kind of assay: Synergistic antiproliferative activity against human FADU cells assessed as combination index at 0.05 uM preincubated for 1 hr followed by irradiation with 5 Gy IR and measured after 6 days by MTT assay. In kind it is functional. The procedure, abridged: as §4
Assay [8] relates to FaDu. Kind of assay: Synergistic antiproliferative activity against human FADU cells assessed as fractional inhibition at 0.5 uM preincubated for 1 hr followed by irradiation with 5 Gy IR and measured after 6 days by MTT assay (reference value: 0.097). The class given is functional. Summed up: as §1
The subject of assay [9] is SCC-25. Kind of assay: Synergistic antiproliferative activity against human SCC25 cells assessed as fractional inhibition at 0.005 uM preincubated for 1 hr followed by irradiation with 2.5 Gy IR and measured after 6 days by MTT assay (reference value: 0.011). The class given is functional. Summed up:
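SCC-25 cells seeded 1000/well in 96-well plates in DMEM/10% FBS and left 24 h. Drug or vehicle added, then after 1 h X-irradiated to 2.5, 5 or 10 Gy on one plate using a shifted lead shield. Plates incubated 6 days, then MTT (0.5 mg/mL, 45 min), DMSO solubilisation, absorbance at 570 nm. Fractional inhibition = 1 − fraction of surviving cells.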

Assay [10] deals with SCC-25. The assay can be described thus: Antiproliferative activity against human SCC25 cells assessed as fractional inhibition at 0.5 uM after 6 days in absence of irradiation by MTT assay. In kind it is functional. Summed up:
as §1

The subject of assay [11] is FaDu. Kind of assay: Antiproliferative activity against human FADU cells assessed as fractional inhibition at 0.005 uM after 6 days in absence of irradiation by MTT assay. The class given is functional. Summed up: as §1
Assay [12] deals with FaDu. Kind of assay: Synergistic antiproliferative activity against human FADU cells assessed as fractional inhibition at 0.05 uM preincubated for 1 hr followed by irradiation with 2.5 Gy IR and measured after 6 days by MTT assay (reference value: 0.131). The class given is functional. Summed up:
as §1

In assay [13] the test system is SCC-25. The assay can be described thus: Synergistic induction of cell cycle arrest in human SCC25 cells assessed as increase in accumulation at G2/M phase at 0.5 uM followed irradiation with 5Gy IR incubated for 24 hrs by propidium iodide staining based flow cytometry. The class given is functional. Summed up:
as §3

The subject of assay [14] is SCC-25. The assay can be described thus: Synergistic antiproliferative activity against human SCC25 cells assessed as combination index at 0.05 uM preincubated for 1 hr followed by irradiation with 2.5 Gy IR and measured after 6 days by MTT assay. The class given is functional. Summed up: as §2
Assay [15] has as its system FaDu. The assay can be described thus: Induction of cell cycle arrest in human FADU cells at 0.5 uM by propidium iodide staining based flow cytometry. The class given is functional. The procedure, abridged: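 Cell-cycle distribution was measured by propidium iodide staining and flow cytometry. Readings were taken 6 and 24 h after compound alone, 5 Gy IR alone, or the combination, against control.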
On the technique in general: Flow cytometry measures light scatter and fluorescence of single cells or particles in a stream.

Assay [16] relates to SCC-25. Kind of assay: Synergistic antiproliferative activity against human SCC25 cells assessed as combination index at 0.5 uM preincubated for 1 hr followed by irradiation with 2.5 Gy IR and measured after 6 days by MTT assay. In kind it is functional. The procedure, abridged: as §2
In assay [17] the test system is SCC-25. The assay can be described thus: Synergistic antiproliferative activity against human SCC25 cells assessed as combination index at 0.005 uM preincubated for 1 hr followed by irradiation with 2.5 Gy IR and measured after 6 days by MTT assay. In kind it is functional. Summed up:
as §2

For assay [18], the system named is SCC-25. Kind of assay: Synergistic induction of apoptosis in human SCC25 cells at 0.5 uM followed irradiation with 5Gy IR incubated for 48 hrs by annexin V FITC and propidium iodide staining based flow cytometry. The class given is functional. The procedure, abridged:
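FaDu or SCC-25 cells, untreated, given 5 Gy IR, drug, or both. Apoptotic cells measured by annexin V flow cytometry 48 h after treatment. Percentage compared with control by t test.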

The subject of assay [19] is FaDu. Kind of assay: Synergistic antiproliferative activity against human FADU cells assessed as combination index at 0.05 uM preincubated for 1 hr followed by irradiation with 2.5 Gy IR and measured after 6 days by MTT assay. The class given is functional. Summed up:
as §4

Assay [20] concerns FaDu. The assay can be described thus: Synergistic antiproliferative activity against human FADU cells assessed as combination index at 0.005 uM preincubated for 1 hr followed by irradiation with 5 Gy IR and measured after 6 days by MTT assay. The class given is functional. The procedure, abridged: as §4
Assay [21] has as its system FaDu. The assay can be described thus: Synergistic antiproliferative activity against human FADU cells assessed as fractional inhibition at 5 uM preincubated for 1 hr followed by irradiation with 10 Gy IR and measured after 6 days by MTT assay (reference value: 0.388). The class given is functional. Summed up: as §1

Activity calls are given as the source filed them. The rule behind the calls is not given here.

By inhibition is commonly meant the drop in the measured response relative to a control, in per cent.

As for `COc1ccc2c(c1)N(CCO)C1=C(C(=O)OC1)C2c1ccccc1` (stereo unspecified), the “fractional inhibitory concentration index (FICI)” value in assay [1] was 0.264; in assay [8], 0.425; in assay [9] it was 0.015; in assay [10] it was 0.361; in assay [11], 0.145; in assay [12], 0.383. Further, in assay [21], the “fractional inhibitory concentration index (FICI)” value is 0.681. In [2], the inhibition at 1 µM came out at 65%. The outcome in [3] and in [5] was Active. Further, the CI in [4] was 0.395; in assay [6] it was 0.377; in [7] it was 1.18; in assay [14], 0.835; in [16] it was 0.386; in assay [17], 1.216. The CI in [19] is reported as 0.234; in assay [20], 1.822. Further, the “fold change (FC)” value in assay [13] was determined as 2; in assay [18], 7. The result in assay [15] was inactive.

The values are drawn from ChEMBL document CHEMBL4364341, “Radiosensitization of Head and Neck Squamous Cell Carcinoma (HNSCC) by a Podophyllotoxin” (ACS Med Chem Lett, 2019).
